High-throughput results deposited in PubChem by several laboratories.
KCC2 mod: modulators of human KCC2 chloride dependent transport; Q9H2X9; KCC2 cells, thallium flux FluoZin-2 fluorescence; B-score of Tl+ flux slope (higher = more flux/activation; lower = inhibition) at 10 µM; hit rate 2.2% among 190,000; AID 1456;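 active = thallium flux slope and its plate-corrected score both differing from the plate sample mean at a set confidence after two filtering rounds, in either direction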;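 also: slope of fluorescence scaled to starting intensity during 10 to 20 s after thallium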
Target sequence (Q9H2X9 whole entry, looked up): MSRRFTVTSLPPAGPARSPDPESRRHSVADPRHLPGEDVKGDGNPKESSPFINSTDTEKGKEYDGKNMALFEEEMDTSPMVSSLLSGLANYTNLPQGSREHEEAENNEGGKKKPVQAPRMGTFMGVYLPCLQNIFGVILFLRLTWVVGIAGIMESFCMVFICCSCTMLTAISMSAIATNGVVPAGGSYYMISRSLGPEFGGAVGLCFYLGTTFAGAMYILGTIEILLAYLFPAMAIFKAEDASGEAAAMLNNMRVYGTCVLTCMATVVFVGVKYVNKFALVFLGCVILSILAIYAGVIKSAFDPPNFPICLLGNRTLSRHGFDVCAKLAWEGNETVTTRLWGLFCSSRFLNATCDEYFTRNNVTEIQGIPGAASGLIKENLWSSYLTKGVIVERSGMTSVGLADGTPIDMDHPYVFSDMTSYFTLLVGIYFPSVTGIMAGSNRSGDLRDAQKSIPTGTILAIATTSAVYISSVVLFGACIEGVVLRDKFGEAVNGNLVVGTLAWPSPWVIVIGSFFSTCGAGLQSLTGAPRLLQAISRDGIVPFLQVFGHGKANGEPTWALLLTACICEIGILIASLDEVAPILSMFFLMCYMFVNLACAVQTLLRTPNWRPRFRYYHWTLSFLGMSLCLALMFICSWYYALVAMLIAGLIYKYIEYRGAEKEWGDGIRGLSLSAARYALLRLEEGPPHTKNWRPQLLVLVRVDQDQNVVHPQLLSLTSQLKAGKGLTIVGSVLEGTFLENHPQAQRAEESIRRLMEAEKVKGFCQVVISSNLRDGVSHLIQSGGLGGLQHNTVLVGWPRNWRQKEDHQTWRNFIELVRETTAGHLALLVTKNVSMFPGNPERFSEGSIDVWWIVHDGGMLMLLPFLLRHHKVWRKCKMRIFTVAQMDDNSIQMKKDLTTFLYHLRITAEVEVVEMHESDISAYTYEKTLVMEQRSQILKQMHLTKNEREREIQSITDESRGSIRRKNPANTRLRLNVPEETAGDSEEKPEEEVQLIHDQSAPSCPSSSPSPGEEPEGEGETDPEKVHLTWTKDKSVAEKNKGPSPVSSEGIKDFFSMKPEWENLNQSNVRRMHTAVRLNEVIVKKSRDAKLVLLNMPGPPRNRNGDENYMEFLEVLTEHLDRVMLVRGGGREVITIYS
STAT3 activator: activators of IL-6 induced STAT3 signaling | U3A cells, IL-6 STAT3-luciferase reporter, luminescence; 100% = signal with IL-6 EC80 alone | activation (% of control), % at 5.6 µM | hit rate 0.91% among 190,000;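 active = activation above the screen-wide mean of compound activation plus 3 SD, cut at about 130% in these data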
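Assay system – human STAT1-deficient U3A cells with stable STAT3-luciferase reporter · Also added – IL-6 (33 ng/mL) · Schedule – compound 1 h, then IL-6 6 h at 37 °C · Technique – reporter luminescence signal · Evaluation – % activation versus median of IL-6-stimulated wells · Benchmarks – IL-6-only wells as 100% reference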
HSV augment: increases HSV replication in cells; HSV replication augmentation in cells, fold increase; hit rate 0.005% among 220,000; maximum fold increase; in the data active = maximum fold increase above about 1.5; inconclusive = no clear call, values can overlap the other calls; tested in PC3 cells
STAT3 inh: STAT3 signaling inhibition; U3A cells, IL-6 STAT3-luciferase reporter, luminescence; host cell line lacks STAT1; inhibition, % at 5.5 µM; hit rate 0.89% among 190,000; AID 862;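 active = inhibition above the mean inhibition across all screened compounds plus 3 SD, cut at about 44% in these data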
STAT1 inh: STAT1 signaling inhibition; NIH 3T3 STAT1-luciferase reporter, IFN-gamma, luminescence; hit rate 0.35% among 200,000; AID 920; inhibition, % at 5.5 µM;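 active = inhibition above a set limit, the mean inhibition across all tested compounds plus 3 SD, cut at about 34% in these data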
STAT1 activator: increases IFN-gamma driven STAT1 reporter signal | NIH 3T3 STAT1-luciferase reporter, luminescence; 100% = IFN-gamma alone, no compound | activation (% of control), % at 5.5 µM | hit rate 2.6% among 200,000;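 active = activation above the screen-wide mean activation plus 3 SD, cut at about 130% in these data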
KCC2 sec1: KCC2 (human) modulation, secondary assay; normalised thallium flux (F/F0 slope) at 10 µM; HEK293-KCC2, thallium flux, FluoZin2 fluorescence; stronger effect = higher value; hit rate 15% among 3,700; shares compounds with KCC2 mod; AID 1713;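 active = thallium flux slope above the same plate's solvent-only control mean plus 3 SD; inconclusive = the two replicate wells disagree; inactive = no significant difference from solvent-only control wells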
KCC2 bumet counter: thallium flux persisting under bumetanide in KCC2 cells, counter-screen secondary assay | HEK293-KCC2 + bumetanide/ouabain, thallium flux FluoZin2; stronger effect = higher value | normalized thallium flux at 10 µM | hit rate 49% among 3,700 | shares compounds with KCC2 mod;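 active = thallium entry rate above the same plate's blocked-transporter control wells by more than 3 SD; inconclusive = the two repeat wells disagree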;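 also: raw slope of fluorescence over initial fluorescence between 10 and 20 s after thallium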
KCC2 secondary2: KCC2 (human) modulation, second secondary assay; AID 1715; hit rate 23% among 3,700; normalized thallium flux at 10 µM; shares compounds with KCC2 mod; HEK293-KCC2, thallium flux FluoZin2 fluorescence; actives lie on both sides; F/F0 rise rate, 10–20 s post-thallium;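 active = thallium flux slope more than 3 SD above or below the plate's solvent-only control mean, mostly below; inconclusive = the two repeat wells disagreed; inactive = no significant shift from solvent-only controls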
HEK293 Tl flux: acts in parental HEK cells, KCC2 counter-screen. hit rate 46% among 3,700. thallium flux rate (normalised fluorescence) at 10 µM. AID 1716. shares compounds with KCC2 mod. HEK293 parental cells, thallium flux FluoZin2, ouabain; baseline-ratio fluorescence slope, 10–20 s after thallium;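 active = thallium flux rate significantly above the same plate's solvent-only control wells, beyond their mean plus 3 SD; inconclusive = the two replicate wells gave conflicting results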
KCC2 ouabain: confirmation of human KCC2 modulators with ouabain; raw Tl+ flux slope (below DMSO = inhibition, above = activation) at 10 µM; shares compounds with KCC2 mod; hit rate 48% among 3,700; HEK293-KCC2, thallium flux FluoZin2 fluorescence; bidirectional: low = inhibitor, high = activator; AID 1717;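 active = thallium flux slope beyond 3 SD from same-plate DMSO control mean in most replicates, usually higher, sometimes lower; inconclusive = repeat tests gave conflicting results; inactive = no significant difference from controls in most replicates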;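 also: slope of initial-normalized fluorescence between seconds 10 and 20 after thallium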
HEK293 Tl flux2: counter-screen for KCC2 modulators: effect in parental HEK293 cells | thallium flux FluoZin-2 fluorescence slope | thallium flux slope at 10 µM | AID 1718 | shares compounds with KCC2 mod | hit rate 33% among 3,700;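 active = thallium flux slope above the same plate's solvent-control mean plus 3 SD in both duplicate wells; inconclusive = duplicate wells that disagreed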;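 also: run without ouabain in cells lacking the KCC2 cotransporter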
Hits are given with their value; - = inactive; ? = inconclusive; . = no result given. A selection: hits, their analogues and other compounds. The true share with any hit is near 5.5%.

SMILES	KCC2 mod	STAT3 activator	HSV augment	STAT3 inh	STAT1 inh	STAT1 activator	KCC2 sec1	KCC2 bumet counter	KCC2 secondary2	HEK293 Tl flux	KCC2 ouabain	HEK293 Tl flux2
CCOP(=O)(c1ccccc1)c1nc(-c2ccc(F)cc2)oc1N1CCCCC1 (centres undefined)	-2.91	-	-	-	-	-	-	-	-	?	?	-
Cc1cccc(-c2nc(=S)c3c(o2)CCCC3)c1	52.5	-	-	-	-	139.0	0.0151	0.0302	-	0.0146	?	?
O=C(/C=C/Nc1ccc(Cc2ccc(N/C=C/C(=O)C(F)(F)F)cc2)cc1)C(F)(F)F	-	-	-	-	-	-	.	.	.	.	.	.
O=c1cc(-c2ccccc2Cl)oc2cc(O)cc(O)c12	-	-	-	-	-	-	.	.	.	.	.	.
CN(Cc1ccccc1)c1nc2nonc2nc1N1CCCC(CN2CCCC2=O)C1 (centres undefined)	-5.43	.	-	.	.	.	-	-	0.0188	-	-	-
COc1ccc(/C=N/n2c(C)nc3sc(C)c(C)c3c2=O)cc1	-	.	-	.	.	.	.	.	.	.	.	.
CCC(=O)N(Cc1ccco1)C1CC(=O)N(c2ccccc2)C1=O (centres undefined)	-	-	-	-	-	-	.	.	.	.	.	.
Cc1onc(-c2ccccc2Cl)c1C(=O)Nc1ccccc1	-	-	-	-	-	-	.	.	.	.	.	.
CCCSc1nc2c(c(=O)[nH]c(=O)n2C)n1C	10.7	-	-	-	-	-	-	-	-	-	-	-
COc1ccc2c(c1OC)C(=O)N1c3cccc(Cl)c3C(=O)OC21 (centres undefined)	-	-	-	-	-	-	.	.	.	.	.	.
Cc1ccccc1OCC(=O)Nc1ccc2c(c1)OCO2	-	-	.	-	-	-	.	.	.	.	.	.
C=CCc1cccc2cc(C(=O)NNC(=O)c3ccncc3)c(=O)oc12	4.79	-	-	-	-	-	-	-	-	-	-	-
O=C(Nc1ccc(Cl)cc1F)C1CC1	-	-	-	-	-	-	.	.	.	.	.	.
S=c1[nH]nc(-c2ccccn2)n1/N=C/c1ccc(-c2ccccc2Br)o1	84.4	-	-	-	-	-	-	0.135	0.168	0.138	0.136	0.155
CC(=O)NC(=S)Nc1ccccc1F	-	-	-	-	-	-	.	.	.	.	.	.
CCCCCN1CN(S(=O)(=O)c2cccs2)c2nc3ccccc3nc21	-	.	-	.	.	.	.	.	.	.	.	.
O=C(Nc1cccc(C(F)(F)F)c1)c1cccnc1N1CCN(c2ccccc2)CC1	-	-	-	-	-	-	.	.	.	.	.	.
COc1ccccc1-c1noc(-c2ccncc2)n1	-	-	-	-	-	-	.	.	.	.	.	.
Cc1cccn2c(=O)c3cc(S(=O)(=O)c4ccccc4)c(=N)n(CC4CCCO4)c3nc12 (centres undefined)	-	.	-	.	.	.	.	.	.	.	.	.
CCOC(=O)c1c(C)nc(C)c(C(=O)OCC)c1-c1ccccc1	-	-	-	-	-	-	-	-	-	-	-	-
CN1CCN(C(=S)NC(=O)c2ccc(Br)cc2)CC1	12	.	-	.	.	.	?	0.016	-	0.012	0.026	-
O=c1nc(Nc2cccc(Cl)c2)oc2cc(Cl)oc(=O)c12	-4.5	.	-	.	.	.	-	-	-	-	?	-
CCOC(=O)c1cc2c(ccn2-c2ccc(F)cc2)n1CC(=O)NC(C)(C)C	-5.55	-	-	-	-	-	-	-	0.0241	-	0.0171	-
C/C(=N\NC(=S)Nc1cccc(C)c1)c1ccco1	78	-	-	-	-	-	0.028	0.085	?	0.063	0.058	0.062
CC(C)n1c(O)c(N=NC(=O)C2COc3ccccc3O2)c2ccccc21 (centres undefined)	10	-	-	-	-	-	-	0.0275	-	0.0299	0.0306	0.0259
SMILES	KCC2 mod	STAT3 activator	HSV augment	STAT3 inh	STAT1 inh	STAT1 activator	KCC2 sec1	KCC2 bumet counter	KCC2 secondary2	HEK293 Tl flux	KCC2 ouabain	HEK293 Tl flux2
Cc1ccc(OCC(=O)N2CCN(S(C)(=O)=O)CC2)cc1	-	.	-	.	.	.	.	.	.	.	.	.
CCOc1cc(/C=C(/C#N)c2ccc(F)cc2)ccc1OCc1ccc(C(=O)O)o1	-4.9	-	-	-	-	-	-	-	0.024	0.0055	0.012	?
COc1cccc(-c2nc(-c3ccc(C(=O)O)cc3)no2)c1	.	.	-	.	.	.	.	.	.	.	.	.
CC(C)(C)NC(=O)C(c1cccs1)N(CC1CCCO1)C(=O)c1ccc(-c2ccccc2)[nH]1 (centres undefined)	-6.6	-	-	-	-	-	-	-	0.022	-	0.01	-
CCOc1ccc2nc(SC3CC(=O)N(c4cccc(OC)c4)C3=O)sc2c1 (centres undefined)	4.66	-	-	-	-	-	0.0238	0.0149	-	0.00929	0.0216	?
O=C(O)/C=C/c1cnc2ccccc2n1	-	-	-	-	-	-	.	.	.	.	.	.
O=C(/C=C/Nc1nccs1)C(F)(F)Cl	8.86	-	-	-	-	-	?	0.0171	0.0377	0.0156	?	0.0152
O=C(NCC1CCCO1)C(c1cccs1)N(Cc1ccccc1)C(=O)c1ccc(-c2ccccc2)[nH]1 (centres undefined)	-	-	-	-	-	-	.	.	.	.	.	.
N=C1C(c2nc3ccccc3[nH]2)=C(O)CN1NC(=O)COc1cccc(F)c1	-	-	-	-	-	-	.	.	.	.	.	.
Cc1cc(F)ccc1S(=O)(=O)Nc1ncnc2sc3c(c12)CCC3	-	-	-	-	-	-	.	.	.	.	.	.
COc1cc(/C=C/C(=O)O)cc(S(=O)(=O)Nc2ccc3c(c2)OCO3)c1OC	-	-	-	-	-	-	.	.	.	.	.	.
Cc1noc(C(=O)NCc2ccc(F)cc2)c1Cl	6.8	-	-	-	-	-	-	-	-	-	-	-
Cc1ccc(/C=C2\SC(N3CCN(C(c4ccccc4)c4ccccc4)CC3)=NC2=O)o1	-	-	-	-	-	-	.	.	.	.	.	.
